# ZTA counter: blocks Epstein-Barr virus ZTA, an EBNA-1 counter-screen; P03206; ZTA-DNA binding, fluorescence polarization; inhibition, % at 11 µM; 320,000 compounds, 0.15% hits; in the data active = inhibition above about 33%
# core dimer inh: blocks dimerization of HCV core protein; inhibition, % at 5 µM; 300,000 compounds, 0.33% hits; TR-FRET GST/Flag-core106 dimerization, 1536-well;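 active = inhibition above the mean of all tested compounds plus 3 SD, set per screening campaign, cut at about 45% in these data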
#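 System: GST-tagged and Flag-tagged HCV core protein residues 1-106 / Input: core106 proteins, GST 13.5 nM and Flag 17 nM / Buffer or medium: KF-containing HEPES buffer, pH 7.45, DTT, CHAPS, BSA / Probe or stimulus: Eu-anti-GST and XL665-anti-Flag labelled anti-tag antibodies / Schedule: 4 h, 22.5 °C incubation / Technique: TR-FRET 671 and 617 nm emission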
# EBNA-1 inhibitor: blocks EBNA-1 binding to DNA; EBNA-1 DNA binding, fluorescence polarization; inhibition, % at 14.8 µM; 300,000 compounds, 0.34% hits; AID 1950; in the data active = inhibition above about 28%
# PP1 inh: counter-screen for PP5 inhibitors: inhibitors of human PP1-alpha; inhibition, % at 6.7 µM; AID 2235; purified PP1alpha, OMFP fluorescence; P62136; 320,000 compounds, 0.9% hits;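 active = inhibition above the mean inhibition of all tested compounds plus 3 SD, computed separately for each screening campaign, cut at about 15% in these data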
# Target sequence (P62136 whole entry, looked up): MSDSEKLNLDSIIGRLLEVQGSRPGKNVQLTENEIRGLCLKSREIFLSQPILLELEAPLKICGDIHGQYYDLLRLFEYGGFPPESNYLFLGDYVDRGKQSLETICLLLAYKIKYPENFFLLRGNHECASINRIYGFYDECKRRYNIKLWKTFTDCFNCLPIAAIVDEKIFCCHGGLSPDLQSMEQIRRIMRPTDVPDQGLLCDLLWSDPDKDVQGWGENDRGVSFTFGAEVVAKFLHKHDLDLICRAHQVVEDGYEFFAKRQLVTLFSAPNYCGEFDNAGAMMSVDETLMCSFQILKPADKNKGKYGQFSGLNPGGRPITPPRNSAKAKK
# HCV NS3 hel inh: HCV NS3 helicase inhibition; inhibition, % at 10.9 µM; NS3 helicase DNA unwinding, Cy5 molecular beacon fluorescence; 290,000 compounds, 0.56% hits; AID 1800;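 active = inhibition above the mean of all tested compounds plus 3 SD, set per campaign, cut at about 35% in these data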
#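 assay system = NS3 helicase fragment of HCV | buffer or medium = MOPS pH 6.5, MgCl2, DTT, Tween20, BSA | timing = 60 min unwinding reaction at 25 °C after ATP addition | signal = Cy5 beacon fluorescence read at start and 1 h | read-out basis = % inhibition of unwinding | control set = low DMSO, high thioflavine S at 110 µM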
# NS3 helicase cf: HCV NS3 helicase inhibition, confirmation assay | AID 1943 | inhibition, % at 10.9 µM | shares compounds with HCV NS3 hel inh | 1,600 compounds, 31% hits | NS3 helicase DNA unwinding, Cy5 molecular beacon fluorescence;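 active = inhibition above the mean of all tested compounds plus 3 SD, cutoff set per campaign, cut at about 36% in these data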
# FID counter trip: intercalator displacement, NS3 helicase counter-screen; shares compounds with HCV NS3 hel inh; DNA fluorescent intercalator displacement, fluorescence; inhibition, % at 7.9 µM; 1,600 compounds, 4% hits; AID 1945; in the data active = inhibition above about 37%;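 also: higher means more displacement of ethidium bromide from the DNA hairpin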
# FID counter DR: DNA intercalator displacement in dose response; AID 2172; 120 tested, under 10 active; IC50, µM; shares compounds with HCV NS3 hel inh; fluorescent intercalator displacement from DNA, fluorescence; call rule not given here
# Hits are given with their value; 0 = inactive; - = no result given. This is a sample that favours compounds with a hit; in the whole collection about 1.9% have one here.
SMILES,ZTA counter,core dimer inh,EBNA-1 inhibitor,PP1 inh,HCV NS3 hel inh,NS3 helicase cf,FID counter trip,others
Cc1nc2ccc(C(=O)O)cc2nc1C,0,0,0,0,0,-,-,
COc1ccc2ccccc2c1C(=O)/C=C\c1ccoc1,0,0,0,0,55,0,0,
Cc1ccc([N+](=O)[O-])cc1NC(=O)Cc1ccc(F)cc1,0,0,0,0,0,-,-,
O=C(O)C1CCN(c2nc(-c3ccccc3)c3cc(Br)ccc3n2)CC1,0,0,0,0,48,69,0,
CCOC(=O)/C=C(C)\C=C\c1c[nH]c2ccccc12,0,0,0,0,45,0,0,
CCn1c2ccccc2c2c3ncc4cccn4c3ccc21,0,0,0,0,44,0,50,
CC(=O)c1cc2c(cc1NS(=O)(=O)c1ccccc1Br)OCO2,0,0,0,0,0,-,-,
COCCNc1nnc(SCC(=O)NC2CCCCC2)s1,0,-,-,0,-,-,-,
CCCCn1c(NC(=O)c2ccccc2Cl)c(C#N)c2nc3ccccc3nc21,0,0,0,0,47,69,0,
CCN(CC(=O)Nc1ccccc1C(F)(F)F)C(=O)CN1C(=O)NC2(CCCC2)C1=O,0,0,0,0,-,-,-,
CC(C)[C@H](NC(=O)N1CCn2c1nc1ccccc12)C(=O)NCC1CCCO1 (stereo not given in full),0,0,0,0,0,-,-,
CCOc1ccc(/C(O)=C2/C(=O)C(=O)N(CC3CCCO3)C2c2cccs2)cc1 (stereo not given),0,0,0,0,0,-,-,
Cc1cnc([N+](=O)[O-])n1CCOC(=O)NC(=O)c1ccc(F)cc1,0,0,0,0,0,-,-,
Cc1ccc(-c2nn3c(C)nnc3s2)cc1NC(=O)c1ccc(-c2cccc(Cl)c2)o1,-,-,-,-,60,0,0,
CCN1CCN(c2nc3sc4c(c3c(=O)n2-c2ccc(OC)cc2)CCCCC4)CC1,0,0,0,0,0,-,-,
CC(=O)N1CCN(c2ccc([N+](=O)[O-])cc2)CC1,0,0,0,0,0,-,-,
C/C(N)=C(/C#N)C(=O)CSc1nc2ccc(C)cc2[nH]1,0,0,0,0,0,-,-,
CCCSc1nc(C)c(-c2csc(C(C#N)=C3CCCC3)n2)cc1C#N,0,61,0,0,52,0,0,
CC(=O)Oc1ccc(C(=O)Nc2cccc(-c3nnc(-c4ccco4)o3)c2)cc1,0,0,0,0,51,0,0,
Cc1nc(N[C@@H](Cc2c[nH]c3ccccc23)C(=O)O)c2oc3ccccc3c2n1,0,0,0,0,42,0,0,
S=C1NC2=C(CCC/C2=C\c2ccccc2)C(c2ccccc2)N1 (stereo not given),0,0,0,0,0,-,-,
Cc1ccc(S(=O)(=O)c2c(N)n(CCCN(C)C)c3nc4ccccc4nc23)cc1,0,0,0,0,0,-,-,
O=C1c2cc(CO)cc(O)c2C(=O)c2c(O[C@@H]3OC(CO)[C@@H](O)[C@@H](O)[C@@H]3O)cccc21 (stereo not given in full),0,0,0,0,-,-,-,
O=C(CSc1nnc(-c2ccc(O)cc2)n1-c1ccccc1)CC(=O)Nc1ccccc1,0,0,0,0,37,0,0,
O=C1C(=C2CCCCC2)SC(=S)N1Cc1ccco1,0,0,0,0,72,0,0,
O=C(O)CCc1ccc(-c2cccs2)n1Cc1ccco1,0,0,0,0,41,0,0,
O=C(CN1CCC(C(=O)O)CC1)Nc1ccccc1Oc1ccccc1,0,0,0,0,37,0,0,
COc1ccc(C(=O)NC(=S)Nc2cccnc2)cc1Cl,0,0,0,0,0,-,-,
O=C(N/N=C/c1cc(Br)c(Br)o1)c1ccc2c(c1)OCCO2,0,0,0,0,37,0,0,

# Assay outcomes deposited in PubChem BioAssay by The Scripps Research Institute Molecular Screening Center.
